Measurements from different studies.
Each line is one published result; the experiments were not run side by side.

O=C(Nc1ccc(C(F)(F)F)cc1)N1CCC(Cc2cccc(Oc3ccc(C(F)(F)F)cn3)c2)CC1
half-life (male Swiss mouse, blood; oral, 1 mg/kg): 5.1 h

CC(C)Oc1c(NC(=O)c2ccc(NC(=O)[C@H](CC(N)=O)NC(=O)c3ccc(NC(=O)c4ccc(C#N)cc4)cc3)cc2)ccc(C(=O)Nc2ccc(C(=O)O)cc2)c1O
half-life (male CD-1 mouse, plasma; intravenous, 5 mg/kg, single dose): 0.98 h

CCOc1ccc(Cc2cc([C@@H]3O[C@H](CO)[C@@H](O)[C@H](O)[C@H]3O)ccc2Cl)cc1
half-life (male C57BL/6 mouse, plasma; intravenous, 1 mg/kg): 3.4 h

COc1nc(-c2cc(C)c(N[C@@H](C)c3c(F)cc(F)cc3F)nn2)ccc1-n1cnc(C)c1
half-life (male CD-1 mouse, plasma; intravenous, 1 mg/kg, single dose): 3.1 h

CNC(=O)[C@H](Cc1c[nH]cn1)NC(=O)CN(CCCc1ccccc1)CC(=O)O
half-life (male C57BL/6 mouse, plasma; intraperitoneal, 30 mg/kg): 0.15 h

Cc1ccc2cncc(N3CCc4c(cc(Cn5ccnc5)cc4-c4cn(C)nc4C(F)(F)F)C3=O)c2c1
half-life (male CD-1 mouse, plasma; oral, 10 mg/kg): 1.1 h

O=C(Nc1nc(-c2ccc(O)c(O)c2)c(-c2ccccc2)s1)c1ccc(O)c(O)c1
half-life (female nude mouse, plasma; oral, 800 mg/kg): 10 h

CCc1ccc(Cc2cc([C@@H]3O[C@H](CO)[C@@H](O)[C@H](O)[C@H]3O)cc3c2CCC3)cc1
half-life (male C57BL/6 mouse, plasma; oral, 3 mg/kg): 3.1 h

CCc1cc(OC)c2nccc(N3CCc4c(cc(Cn5ccnc5)cc4-c4cn(C)nc4C(F)(F)F)C3=O)c2c1
half-life (male CD-1 mouse, plasma; oral, 150 mg/kg): 1.6 h

CC[C@H](C)[C@@H]1NC(=O)[C@@](C)(NC(=O)[C@H](CCCNC(=N)N)NC(=O)[C@H](CC(C)C)NC(=O)[C@@H](NC(=O)[C@H](CCC(N)=O)NC(=O)[C@H](CC(C)C)NC(C)=O)[C@@H](C)O)CCCC=CCCC[C@@](C)(C(=O)N[C@@H](CC(C)C)C(=O)N[C@@H](Cc2ccc3ccccc3c2)C(N)=O)NC(=O)[C@H](CCCNC(=N)N)NC(=O)[C@H](CCC(N)=O)NC1=O
half-life (male BALB/c mouse, plasma; intravenous, 10 mg/kg): 2.17 h

CN1CCC[C@H](CN2c3ccccc3Sc3ccccc32)C1.Cl
half-life (mouse, plasma; intraperitoneal, 32 mg/kg, single dose): 2.82 h

CCNc1nc2c(c(N3CC(=O)Nc4cc(OC)ccc43)n1)CCC2
half-life (female C57BL/6 mouse, plasma; intravenous, 4 mg/kg, single dose): 0.51 h

OC[C@H]1O[C@@H](c2ccc(Cl)c(Cc3ccc(O[C@H]4CCOC4)cc3)c2)[C@H](O)[C@@H](O)[C@@H]1O
half-life (CD-1 mouse, plasma; intravenous, 5 mg/kg): 0.16 h

Cc1noc(-c2ccc(CSCCC(=O)O)cc2)c1NC(=O)O[C@H](C)c1ccccc1Cl
half-life (mouse, plasma; oral, 50 mg/kg): 0.98 h

COc1ccc2c3c1O[C@H]1C[C@@H](OC(=O)c4ccccc4)C=C[C@@]31CCN(C)C2
half-life (mouse, blood; intravenous, 3 mg/kg): 0.48 h

Cn1cnc2c(F)c(Nc3ccc(Br)cc3Cl)c(C(=O)NOCCO)cc21
half-life (nude mouse, liver; oral, 5 mg/kg, single dose, tumour-bearing): 3.5 h

COc1ccc(C[C@@H](C(=O)NO)n2cc(CNS(=O)(=O)c3ccc(-c4ccccc4)s3)nn2)cc1
half-life (female CD-1 mouse, plasma; intraperitoneal, 50 mg/kg): 0.5 h

NC[C@@H]1O[C@H](O[C@H]2[C@@H](O)[C@H](O[C@@H]3[C@@H](O)[C@H](N)C[C@H](N)[C@H]3O[C@H]3O[C@H](CO)[C@@H](O)[C@H](O)[C@H]3N)O[C@@H]2CO)[C@H](N)[C@@H](O)[C@@H]1O
half-life (male BALB/c mouse, plasma; intravenous, 15 mg/kg): 2.6 h

CNC(=O)c1ccccc1Nc1cc(Nc2cc(C)c(C3CCN(CCCCCCNC(=O)COc4cccc5c4C(=O)N(C4CCC(=O)NC4=O)C5=O)CC3)cc2OC(C)C)ncc1C(F)(F)F (centres unmarked)
half-life (male Swiss mouse, plasma; intraperitoneal, 10 mg/kg): 6.1 h

COc1ccc(NC(=O)N2CCCCN3[C@H](CN(C)S(C)(=O)=O)[C@H](c4ccc(C#Cc5ccccc5)cc4)[C@@H]3C2)cc1
half-life (mouse, plasma; intravenous): 5 h

Oc1nc2nonc2cc1Nc1ccc(OC(F)(F)F)cc1C(F)(F)F
half-life (male C57BL/6 mouse, plasma; oral, 10 mg/kg): > 15 h

Cc1cc(NC(=O)c2cccc3cc(-c4cccc5[nH]nc(N)c45)ccc23)ccc1F
half-life (male CD-1 mouse, plasma; oral, 10 mg/kg): 2.15 h

NC(=S)NN=Cc1ncccc1N
half-life (female C57BL/6 mouse, plasma; intravenous, 20 mg/kg): 1.08 h

COc1ccc([C@@]23Oc4cc(OC)cc(OC)c4[C@]2(O)[C@H](O)[C@H](C(=O)N(C)C)[C@H]3c2ccccc2)cc1
half-life (mouse, plasma; intravenous, 5 mg/kg): 1.5 h

NCC1CCN(c2nc(-c3ccncc3)nc3sc4c(c23)CCCC4)CC1
half-life (female CD-1 mouse, plasma; oral, 20 mg/kg): 7.8 h

COc1ccc(C(O)COc2ccc(-c3csc(-c4ccc(OCC(O)c5ccc(OC)c(OC)c5)cc4)n3)cc2)cc1OC (centres unmarked)
half-life (C57BL/6 mouse, plasma; oral, 75 mg/kg): 4.1 h

CN(C)C/C=C/C(=O)Nc1ccc(O[C@@H]2CCC[C@@H](Nc3ncc(Cl)c(-c4c[nH]c5ccccc45)n3)C2)cc1
half-life (male Swiss mouse, plasma; intravenous, 3 mg/kg): 2.25 h

CC(C)c1cnn2c(NCc3ccccc3)cc(NC[C@H]3CCNC[C@@H]3O)nc12
half-life (male CD-1 mouse, plasma; intravenous, 10 mg/kg): 1.9 h

CC=Cc1ccc(O)c(OC)c1
half-life (mouse, lung; intranasal, 100 mg/kg): 0.521 h

CNC(=O)c1cc(OC)cc2c(N3CCc4c(cc(Cn5ccnc5)cc4-c4cn(C)nc4C(F)(F)F)C3=O)ccnc12
half-life (male CD-1 mouse, plasma; intravenous, 3 mg/kg): 1.1 h

Cc1cc(Nc2ccc(S(F)(F)(F)(F)F)cc2)n2ncnc2n1
half-life (male Swiss mouse, plasma; oral, 100 mg/kg, single dose): 14 h

Cc1nc(-c2cnc(NC(C)C)n(C)c2=O)ccc1Oc1ccnc(-c2cnn(C)c2)c1
half-life (female mouse, plasma; oral, 15 mg/kg, single dose): 6.85 h

CCc1cc(C(=O)NC)c2nccc(N3CCc4c(cc(Cn5ccnc5)cc4-c4cn(C)nc4C(F)(F)F)C3=O)c2c1
half-life (male CD-1 mouse, plasma; oral, 50 mg/kg): 1.5 h

COC(=O)C1=C(C)OC(C)=C(C(C)=O)C1c1ccc(Cl)c(C(F)(F)F)c1 (centres unmarked)
half-life (C57BL/6 mouse, plasma; intravenous, 10 mg/kg): 0.25 h

COc1cc(OC)c2nccc(N3CCc4c(cc(Cn5ccnc5)cc4-c4cn(C)nc4C(F)(F)F)C3=O)c2c1
half-life (male CD-1 mouse, plasma; intravenous, 3 mg/kg): 0.5 h

COc1nc(-c2cc(C)c(N[C@@H](C)c3cc(F)cc(F)c3)nn2)ccc1-n1cnc(C)c1
half-life (male CD-1 mouse, plasma; intravenous, 1 mg/kg, single dose): 3.1 h

CC(C)(C)c1ccc(O)c(CN(Cc2cc(C(C)(C)C)ccc2O)C2CCC(NC(N)=O)CC2)c1 (centres unmarked)
half-life (male C57BL/6 mouse, brain; oral, 10 mg/kg, single dose): 7.36 h

COc1ccc2nccc(N3CCc4c(cc(Cn5ccnc5)cc4-c4cn(C)nc4C(F)(F)F)C3=O)c2c1
half-life (male CD-1 mouse, plasma; intravenous, 3 mg/kg): 0.7 h

Cc1nc(NC2Cc3cc(F)c(F)cc3C2)c2c(C)noc2n1
half-life (male Swiss mouse, plasma; oral, 20 mg/kg): 0.9 h

COc1cc2c(Nc3ccc(Cl)c(Cl)c3F)ncnc2cc1OC[C@@H]1C[C@@H]2CN(C)C[C@@H]2C1
half-life (FVB mouse, plasma; oral, 70 mg/kg, single dose): 14 h

CCCc1c(C2CCCCN2CCN2CCOCC2)[nH]c2cc(OC(F)(F)F)ccc12 (centres unmarked)
half-life (male mouse, plasma; oral, 30 mg/kg): 11 h

CNCCN(C)c1cc(C#N)cc(CCc2cc(C)cc(N)n2)c1
half-life (male BALB/c mouse, plasma; intravenous, 2 mg/kg): 1.1 h

CNC(=O)[C@H](Cc1c[nH]cn1)NC(=O)CN(CCCc1ccccc1)CC(=O)OC
half-life (male C57BL/6 mouse, plasma; intraperitoneal, 30 mg/kg): 0.117 h

C[C@H]1CCCN1Cc1nc2cc(NC(=O)c3ccc4c(cnn4C)c3)ccc2[nH]1
half-life (female BALB/c mouse, plasma; oral, 100 mg/kg): 0.83 h
